The record followed here is ChEMBL document CHEMBL1124076, “125I-labeled 8-phenylxanthine derivatives: antagonist radioligands for adenosine A1 receptors” (J Med Chem, 1988).

For one assay, the target named is Adenosine A2 receptor (Homo sapiens, UniProt P29275+P29274). The experiment in a line: Inhibition of NECA binding to adenosine A2 receptor mediates reduced adenylate cyclase activity in human platelets.
For assay [1], the target named is T1, Adenosine receptor A1 (Bos taurus, UniProt P28190).
T1 sequence (P28190 whole entry): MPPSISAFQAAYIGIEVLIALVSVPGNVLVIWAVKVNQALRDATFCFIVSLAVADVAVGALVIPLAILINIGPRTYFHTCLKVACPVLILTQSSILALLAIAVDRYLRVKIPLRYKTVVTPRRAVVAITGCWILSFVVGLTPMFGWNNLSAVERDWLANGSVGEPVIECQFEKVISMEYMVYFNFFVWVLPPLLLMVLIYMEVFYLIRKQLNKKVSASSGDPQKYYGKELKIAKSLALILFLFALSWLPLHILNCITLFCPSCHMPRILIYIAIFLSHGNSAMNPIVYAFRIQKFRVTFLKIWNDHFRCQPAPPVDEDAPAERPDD
The experiment in a line: Displacement of [125-I]-labeled aminobenzyl adenosine binding to adenosine A1 receptor of bovine brain membranes. Format: cell membranes. The method in brief:
(§1)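 Bovine cerebral cortex membranes, pretreated with EDTA, at 0.5 mg protein/mL in 10 mM HEPES, 1 mM EDTA, 0.1 mM benzamidine, pH 7.4. Incubated 2-3 h at 21 °C, then filtered and washed with ice-cold 10 mM Tris-HCl pH 7.4. Nonspecific binding by 100 μM PIA, 1 mM theophylline or 1 μM IIIa.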

Assay [2] addresses T1, Adenosine receptor A1. The experiment in a line: Binding affinity for adenosine A1 receptor as inhibition of [125-I]-labeled aminobenzyl adenosine binding to bovine brain membranes. Format: cell membranes. The method in brief:
as §1

Assay [3] deals with T1, Adenosine receptor A1. The experiment in a line: Binding affinity for adenosine A1 receptor using [125-I]-labeled aminobenzyl adenosine in bovine brain membranes. The format is cell membranes. Summed up: as §1
For assay [4], the target named is T2, Adenosine receptor A1 (Rattus norvegicus, UniProt P25099).
T2 sequence (P25099 whole entry): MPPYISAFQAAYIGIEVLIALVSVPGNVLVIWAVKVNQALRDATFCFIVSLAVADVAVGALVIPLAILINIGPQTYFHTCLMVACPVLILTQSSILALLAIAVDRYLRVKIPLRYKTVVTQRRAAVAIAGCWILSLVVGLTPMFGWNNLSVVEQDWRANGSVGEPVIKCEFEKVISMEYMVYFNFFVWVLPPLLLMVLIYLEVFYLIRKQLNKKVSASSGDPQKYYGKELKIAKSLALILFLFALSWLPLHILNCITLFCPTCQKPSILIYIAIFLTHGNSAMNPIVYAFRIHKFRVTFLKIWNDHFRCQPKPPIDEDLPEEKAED

For assay [5], the target named is T2, Adenosine receptor A1. The assay is described as follows: Binding affinity to adenosine A1 receptor of rat brain membranes with 1 M NaCl by inhibition of [125-I]-IIIa binding.

One may read the Ki as the equilibrium dissociation constant of an inhibitor or competing ligand from its target. The low end stands for a stronger hold on the target, the high end for a looser hold on the target. A word on the Kd: it is the constant that tells how readily two partners part at equilibrium. A lower Kd goes with tighter binding. The compound `CCCn1c(=O)c2nc(-c3ccc(OCC(=O)O)cc3)[nH]c2n(CCc2ccc(N)c(I)c2)c1=O` had an inhibition constant (Ki) at Adenosine A2 receptor of 5.3 µM. Moreover, the Kd on Adenosine receptor A1 [1] stood at 0.029 µM.
`Nc1ccc(CCn2c(=O)c3nc(-c4ccc(OCC(=O)O)cc4)[nH]c3n(CCc3ccc(N)cc3)c2=O)cc1`: on Adenosine A2 receptor, the Ki is > 100 µM. For the same compound, on Adenosine receptor A1 [1], the dissociation constant (Kd) is 3.59 µM.
On Adenosine A2 receptor, `CCCn1c(=O)n(Cc2ccc(N=[N+]=[N-])c(I)c2)c(=O)c2[nH]c(-c3ccc(OCC(=O)O)cc3)nc21` gave an inhibition constant (Ki) of 5.3 µM. Further, at Adenosine receptor A1 [2], the Kd is 0.96 µM.
On Adenosine receptor A1 [3], `CCCn1c(=O)c2nc(-c3ccc(OCC(=O)O)cc3)[nH]c2n(Cc2ccc(N=[N+]=[N-])c(I)c2)c1=O` returned a dissociation constant Kd of 0.055 µM. This compound also yielded a Ki on Adenosine A2 receptor of 2.1 µM.
With `CCCn1c(=O)n(CCc2ccc(N)c(I)c2)c(=O)c2[nH]c(-c3ccc(OCC(=O)O)cc3)nc21`, the inhibition constant (Ki) at Adenosine A2 receptor was found to be 20 µM. The compound also gave an equilibrium dissociation constant (Kd) at Adenosine receptor A1 [1] of 3.1 µM.
In turn, `CCCn1c(=O)n(Cc2ccc(N)c(I)c2)c(=O)c2[nH]c(-c3ccc(OCC(=O)O)cc3)nc21` showed a Ki at Adenosine A2 receptor of 1.8 µM. On Adenosine receptor A1 [1], this compound registered a Kd of 0.16 µM.
The compound `CCCn1c(=O)n(CCc2ccc(N)cc2)c(=O)c2[nH]c(-c3ccc(OCC(=O)O)cc3)nc21` gave a Ki at Adenosine A2 receptor of 11.5 µM. Also, the equilibrium dissociation constant (Kd) at Adenosine receptor A1 [1] was 2.3 µM.
Broadly, the IC50 is the point on the concentration scale where inhibition reaches its midpoint. Low values mean higher potency, high ones lower potency. As to `CCCn1c(=O)n(Cc2ccc(N)cc2)c(=O)c2[nH]c(-c3ccc(OCC(=O)O)cc3)nc21`, the IC50 against Adenosine receptor A1 [4] turned out to be 0.044 µM; at Adenosine receptor A1 [5], 0.0052 µM. The compound also gave a Ki on Adenosine A2 receptor of 23 µM. On Adenosine receptor A1 [1], this compound had a Kd of 0.044 µM.
For the compound `CCCn1c(=O)c2nc(-c3ccc(OCC(=O)O)cc3)[nH]c2n(CCc2ccc(N=[N+]=[N-])c(I)c2)c1=O`, the Ki at Adenosine A2 receptor is 5.4 µM. Also, binding at Adenosine receptor A1 [1] was characterised by a dissociation constant (Kd) of 0.024 µM.
Take `CCCn1c(=O)c2[nH]c(-c3ccc(OCC(=O)O)cc3)nc2n(CCC)c1=O`: the Kd on Adenosine receptor A1 [2] worked out at 0.017 µM.
For the compound `CCCn1c(=O)c2nc(-c3ccc(OCC(=O)O)cc3)[nH]c2n(Cc2ccc(N)cc2)c1=O`, the IC50 against Adenosine receptor A1 [4] worked out at 0.064 µM; on Adenosine receptor A1 [5] it was 0.0034 µM. At Adenosine A2 receptor, this compound yielded a Ki of 1 µM. This compound had a Kd on Adenosine receptor A1 [1] of 0.032 µM.
On to `CCCn1c(=O)c2nc(-c3ccc(OCC(=O)O)cc3)[nH]c2n(CCc2ccc(N)cc2)c1=O`, for which the IC50 on Adenosine receptor A1 [4] was 0.037 µM; at Adenosine receptor A1 [5], 0.0034 µM. In addition, the Ki at Adenosine A2 receptor turned out to be 11.5 µM. The compound further gave a Kd at Adenosine receptor A1 [1] of 0.06 µM.
At Adenosine A2 receptor, `CCCn1c(=O)n(CCc2ccc(N=[N+]=[N-])c(I)c2)c(=O)c2[nH]c(-c3ccc(OCC(=O)O)cc3)nc21` registered an inhibition constant Ki of 12.3 µM. Moreover, the Kd at Adenosine receptor A1 [2] was 2.86 µM.
In the case of `CCCn1c(=O)c2nc(-c3ccc(OCC(=O)O)cc3)[nH]c2n(Cc2ccc(N)c(I)c2)c1=O`, the IC50 on Adenosine receptor A1 [4] was found to be 0.037 µM; on Adenosine receptor A1 [5], 0.003 µM. Also, the Ki on Adenosine A2 receptor stood at 0.7 µM. The compound also showed a Kd on Adenosine receptor A1 [1] of 0.037 µM.
